Experimental data collected from several papers.
Each line is one published result; the experiments were not run side by side.
Target: Serine/threonine-protein kinase Nek1 (NEK1, Homo sapiens, UniProt Q96PY6)
Residues used in one study (Q96PY6 1-1258): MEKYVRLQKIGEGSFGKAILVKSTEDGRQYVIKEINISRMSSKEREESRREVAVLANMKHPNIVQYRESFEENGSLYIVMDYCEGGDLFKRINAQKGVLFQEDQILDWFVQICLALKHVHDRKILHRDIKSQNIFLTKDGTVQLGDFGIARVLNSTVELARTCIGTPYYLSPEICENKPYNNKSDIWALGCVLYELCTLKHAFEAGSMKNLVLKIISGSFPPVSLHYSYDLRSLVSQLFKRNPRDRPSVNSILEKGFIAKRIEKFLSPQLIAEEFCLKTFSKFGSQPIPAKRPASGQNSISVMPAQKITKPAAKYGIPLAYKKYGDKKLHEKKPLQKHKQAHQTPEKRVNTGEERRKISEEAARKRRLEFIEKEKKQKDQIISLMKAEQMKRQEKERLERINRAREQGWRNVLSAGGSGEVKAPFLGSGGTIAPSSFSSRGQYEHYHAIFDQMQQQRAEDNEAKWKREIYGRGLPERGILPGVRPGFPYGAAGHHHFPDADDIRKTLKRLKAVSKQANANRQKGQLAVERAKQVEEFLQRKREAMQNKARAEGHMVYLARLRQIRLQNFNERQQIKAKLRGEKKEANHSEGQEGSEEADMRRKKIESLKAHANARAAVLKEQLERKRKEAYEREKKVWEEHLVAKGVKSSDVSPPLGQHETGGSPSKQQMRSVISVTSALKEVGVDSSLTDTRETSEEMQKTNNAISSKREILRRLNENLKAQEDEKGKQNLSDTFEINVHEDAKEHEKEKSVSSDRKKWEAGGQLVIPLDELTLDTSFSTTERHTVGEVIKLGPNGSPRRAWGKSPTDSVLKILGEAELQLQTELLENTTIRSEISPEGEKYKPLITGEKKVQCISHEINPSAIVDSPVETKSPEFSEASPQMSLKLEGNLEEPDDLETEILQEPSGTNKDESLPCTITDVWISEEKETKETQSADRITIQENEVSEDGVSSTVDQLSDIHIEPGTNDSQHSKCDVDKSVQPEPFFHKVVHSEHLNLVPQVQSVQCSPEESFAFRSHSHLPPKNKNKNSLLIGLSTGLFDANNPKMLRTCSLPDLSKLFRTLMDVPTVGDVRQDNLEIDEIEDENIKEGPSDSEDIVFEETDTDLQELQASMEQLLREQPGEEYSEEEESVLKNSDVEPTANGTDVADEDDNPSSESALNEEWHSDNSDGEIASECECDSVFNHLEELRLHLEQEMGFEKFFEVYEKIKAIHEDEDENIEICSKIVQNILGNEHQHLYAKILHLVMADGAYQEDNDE

COCc1c(-c2cc3cc(C)cc(OC)c3s2)c2c(N)ncnn2c1CN1CCNC(=O)C1 gave an inhibition of 78% (cell-free assay; competition with immobilised ligand; 1 µM).
O=C(NCc1ncc(C(F)(F)F)cc1Cl)c1ccc2c(c1)C1(CCS(=O)(=O)CC1)[C@@H](C1CC1)N2S(=O)(=O)c1ccc(F)cc1 has a remaining binding of 96% (cell-free assay; competition with immobilised ligand; 1 µM).
CC(C)(C)c1cc(C=C(C#N)C#N)cc(Br)c1O gave a remaining activity of 97.7% (enzyme activity; inhibitor; 0.5 µM).
Cn1cncc1[C@](O)(COc1ccc(C#N)cc1-c1ccc(OC(F)(F)F)cc1)c1ccc(C#N)cc1 gave a remaining binding of 80% (cell-free assay; competition with immobilised ligand; 1 µM).
O=c1[nH]c2ccccc2n1C1CCN(Cc2ccc(-c3[nH]c4cc5ncnc5cc4nc3-c3ccccc3)cc2)CC1 gave a remaining signal of 101% (cell-free assay; 0.5 µM).
Nc1ncc(-c2nc(N3CCOCC3)nc(N3CCOCC3)n2)c(C(F)F)n1 gave a remaining binding of 99% (binding; competition with immobilised ligand; 10 µM).
COc1ncccc1-c1cnn2ccc(N3CCN(C(=O)OC(C)C)CC3)nc12 gave a remaining binding of 100% (binding; competition with immobilised ligand; 1 µM).
With Cn1cc(-c2cc(F)cc(N3CCn4c(cc5c4CCCC5)C3=O)c2CO)cc(Nc2ccc(N3CCN(C4COC4)CC3)cn2)c1=O the inhibition was -3% (enzyme activity; inhibitor; 0.1 µM).
With Cc1nn(C)cc1-c1nc2c(N3CCN(Cc4ccc(Cl)cc4)CC3)c(Cl)cnc2[nH]1 the remaining binding was 82% (binding; competition with immobilised ligand; 1 µM).
The inhibition of CCN1CCN(Cc2ccc(NC(=O)c3ccc(C)c(/C=C/c4cnc5[nH]ccc5c4OC)c3)cc2C(F)(F)F)CC1 is reported as -17% (target engagement in cells; inhibitor; chemoproteomics; A-375; 50 nM).
For Cn1cc(-c2cccc(N3CCc4c(sc5c4CC(C)(C)C5)C3=O)c2CO)cc(Nc2ccncn2)c1=O, the inhibition was 5% (enzyme activity; inhibitor; 1 µM).
COc1cc(Nc2ncc(F)c(Nc3ccc4c(n3)NC(=O)C(C)(C)O4)n2)cc(OC)c1OC has an inhibition of 96% (binding; competition with immobilised ligand; 10 µM).
